Data reported in ChEMBL document CHEMBL2385063, “Identification of 2-(2-(1-naphthoyl)-8-fluoro-3,4-dihydro-1H-pyrido[4,3-b]indol-5(2H)-yl)acetic acid (setipiprant/ACT-129968), a potent, selective, and orally bioavailable chemoattractant receptor-homologous molecule expressed on Th2 cells (CRTH2) antagonist” (J Med Chem, 2013).
Converted amounts (≈) assume the structure as drawn.

How the values were obtained:
[1] = biological target: T1, Prostaglandin D2 receptor (Homo sapiens, UniProt Q13258); assay: Displacement of [3H]PGD2 from recombinant human prostanoid DP1 receptor expressed in CHO cells after 90 mins by scintillation counting analysis; type: cell-based
T1 sequence (Q13258 whole entry): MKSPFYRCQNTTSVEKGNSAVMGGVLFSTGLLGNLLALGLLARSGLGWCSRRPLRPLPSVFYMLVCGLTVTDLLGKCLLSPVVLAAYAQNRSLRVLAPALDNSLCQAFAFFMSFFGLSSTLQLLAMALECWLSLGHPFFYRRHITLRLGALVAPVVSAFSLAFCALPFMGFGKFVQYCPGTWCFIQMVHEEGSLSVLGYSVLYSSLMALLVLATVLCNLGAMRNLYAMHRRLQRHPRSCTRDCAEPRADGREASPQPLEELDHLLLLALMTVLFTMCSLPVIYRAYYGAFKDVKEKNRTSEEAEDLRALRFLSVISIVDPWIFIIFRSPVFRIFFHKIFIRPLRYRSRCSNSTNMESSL
Outline: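 Competitive binding with CHO cells stably expressing high levels of recombinant hDP1, using [3H]PGD2 as ligand; IC50 reported.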

[2] = biological target: T2, Prostaglandin D2 receptor 2 (Homo sapiens, UniProt Q9Y5Y4); assay: Antagonist activity at CRTH2 receptor in human eosinophils assessed as inhibition of PGD2-induced cell shape change incubated for 10 mins prior to PGD2 induction measured after 5 mins by FACS flow cytometric analysis in presence of human plasma
T2 sequence (Q9Y5Y4 whole entry): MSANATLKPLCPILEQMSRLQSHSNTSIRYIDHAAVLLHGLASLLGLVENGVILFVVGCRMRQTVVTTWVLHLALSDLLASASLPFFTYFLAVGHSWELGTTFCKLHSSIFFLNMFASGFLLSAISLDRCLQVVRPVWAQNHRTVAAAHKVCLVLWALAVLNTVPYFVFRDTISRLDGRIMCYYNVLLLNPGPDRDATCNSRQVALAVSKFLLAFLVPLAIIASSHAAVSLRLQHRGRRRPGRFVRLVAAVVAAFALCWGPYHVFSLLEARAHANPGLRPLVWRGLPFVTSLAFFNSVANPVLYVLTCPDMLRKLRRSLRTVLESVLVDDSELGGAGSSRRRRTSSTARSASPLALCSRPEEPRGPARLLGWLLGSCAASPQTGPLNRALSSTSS

[3] = biological target: T3, Prostaglandin G/H synthase 1 (Ovis aries) (UniProt P05979); assay: […] at ovine COX-1 at 10 uM relative to control; parameters: scale not given: the % may be the effect or the level left
T3 sequence (whole entry): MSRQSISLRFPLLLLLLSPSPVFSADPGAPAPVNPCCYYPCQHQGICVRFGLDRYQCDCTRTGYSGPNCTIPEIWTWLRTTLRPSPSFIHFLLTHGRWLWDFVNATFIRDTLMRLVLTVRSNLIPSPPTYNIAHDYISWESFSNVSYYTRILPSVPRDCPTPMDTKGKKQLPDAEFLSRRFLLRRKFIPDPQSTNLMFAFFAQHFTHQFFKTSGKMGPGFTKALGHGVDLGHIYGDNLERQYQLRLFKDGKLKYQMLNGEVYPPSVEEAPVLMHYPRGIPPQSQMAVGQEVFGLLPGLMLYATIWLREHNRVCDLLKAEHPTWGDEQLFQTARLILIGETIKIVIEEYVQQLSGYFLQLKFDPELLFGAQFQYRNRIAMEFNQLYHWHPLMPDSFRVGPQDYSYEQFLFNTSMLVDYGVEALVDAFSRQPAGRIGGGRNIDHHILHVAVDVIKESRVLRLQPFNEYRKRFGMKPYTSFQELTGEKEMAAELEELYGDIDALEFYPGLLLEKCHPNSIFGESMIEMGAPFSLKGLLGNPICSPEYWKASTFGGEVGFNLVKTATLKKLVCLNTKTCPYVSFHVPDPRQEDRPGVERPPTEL
Outline: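 Ovine COX-1 activity measured with a commercial kit, following the manufacturer's protocol. Compounds were tested in duplicate at 10 μM final concentration. Activity is expressed as inhibition relative to control.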

Homo sapiens = species: Homo sapiens; assay: Selectivity factor, ratio of IC50 for recombinant human prostanoid DP1 receptor to IC50 for recombinant human CRTH2 receptor
Outline: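 hDP₁ IC₅₀ came from competitive [³H]PGD₂ binding on CHO cells stably overexpressing recombinant hDP₁. hCRTh2 IC₅₀ came from [³H]PGD₂ (2.5 nM) displacement on membranes of HEK-293 cells stably expressing hCRTh2, incubated 90 min at room temperature, filtered and counted. f_Sel = IC₅₀(hDP₁)/IC₅₀(hCRTh2).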

[4] = Elimination half life in human plasma at 1 mM by HR-LC-MS analysis; type: ADME, cell-free; settings: read-out: beta t1/2
[5] = Intrinsic clearance in human liver microsomes measured per mg of protein at 1 uM by LC/MS-MS analysis; type: ADME, Microsome; settings: read-out: CLH
[6] = Solubility of the compound in aqueous buffer at pH 4; type: physicochemical
Outline: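 Compound was stirred in water, 60 mM citrate buffer pH 4 or 70 mM phosphate buffer pH 7 at 300 rpm, 25 °C, for 24 h. The mixture was filtered, and the filtrate concentration was measured by HPLC-UV at 250 nm against a calibration curve.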

[7] = Intrinsic clearance in rat hepatocytes measured per 10^6 cells at 1 uM by LC/MS-MS analysis; type: ADME, cell-based, Hepatocyte; settings: read-out: CLH
Cytochrome P450 3A4 = Cytochrome P450 3A4 (Homo sapiens, UniProt P08684); assay: Inhibition of CYP3A4 in human liver microsomes assessed as midazolam-1'-hydroxylation by LC-MS/MS analysis; type: ADME, Microsome
[8] = Half life in simulated gastric fluid at 2 uM by LC-MS analysis; type: physicochemical
Outline: (§1)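 Compounds were incubated in simulated gastric fluid for 1 h or simulated intestinal fluid for 4 h. Unchanged parent was quantified by LC-MS.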

[9] = biological target: T2, Prostaglandin D2 receptor 2; assay: Antagonist activity at CRTH2 receptor in human eosinophils assessed as inhibition of PGD2-induced cell shape change incubated for 1 hr prior to PGD2 induction measured after 5 mins by FACS flow cytometric analysis in presence of human plasma; settings: in the assay text read “incubated for 10 mins” for “incubated for 1 hr”
Outline: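 Polymorphonuclear cells isolated from healthy-donor blood on a Polymorphprep gradient (500g, 30 min), erythrocytes lysed hypotonically. Cells stained 1 h with CD49d-APC, mixed with human plasma, preincubated with antagonist, then stimulated with 15 nM PGD2 for 5 min at 37 °C. Fixed in cold 1% paraformaldehyde. Eosinophils gated by CD49d/SSC; activation read as % cells with raised forward scatter.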

[10] = Intrinsic clearance in rat liver microsomes measured per mg of protein at 1 uM by LC/MS-MS analysis; type: ADME, Microsome; settings: read-out: CLH
[11] = n-octanol-KH2PO4-Na2HPO4 buffer partition coefficient, log D of the compound at pH 7.4 by shake flask method; type: physicochemical
Cytochrome P450 2D6 = Cytochrome P450 2D6 (Homo sapiens, UniProt P10635); assay: Inhibition of CYP2D6 in human liver microsomes assessed as dextromethorphan O-demethylation by LC-MS/MS analysis; type: ADME, Microsome
Cytochrome P450 2C9 = Cytochrome P450 2C9 (Homo sapiens, UniProt P11712); assay: Inhibition of CYP2C9 in human liver microsomes assessed as diclofenac 4'-hydroxylation by LC-MS/MS analysis; type: ADME, Microsome
[12] = Half life in simulated intestinal fluid at 2 uM by LC-MS analysis; type: physicochemical; outline: as §1

Sequence of Cytochrome P450 2C9 (P11712 whole entry): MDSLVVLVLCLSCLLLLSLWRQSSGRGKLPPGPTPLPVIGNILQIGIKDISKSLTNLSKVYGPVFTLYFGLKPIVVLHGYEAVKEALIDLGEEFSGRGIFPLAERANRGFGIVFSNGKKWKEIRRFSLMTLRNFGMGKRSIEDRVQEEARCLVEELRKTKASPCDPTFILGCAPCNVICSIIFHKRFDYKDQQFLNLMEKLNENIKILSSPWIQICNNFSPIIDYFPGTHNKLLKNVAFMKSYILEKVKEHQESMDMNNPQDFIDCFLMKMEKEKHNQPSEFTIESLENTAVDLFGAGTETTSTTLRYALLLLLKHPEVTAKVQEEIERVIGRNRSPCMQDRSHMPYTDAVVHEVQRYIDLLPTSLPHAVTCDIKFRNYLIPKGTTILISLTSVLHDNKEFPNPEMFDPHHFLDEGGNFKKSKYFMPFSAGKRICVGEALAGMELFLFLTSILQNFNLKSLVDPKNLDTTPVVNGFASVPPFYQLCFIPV
Sequence of Cytochrome P450 3A4 (P08684 whole entry): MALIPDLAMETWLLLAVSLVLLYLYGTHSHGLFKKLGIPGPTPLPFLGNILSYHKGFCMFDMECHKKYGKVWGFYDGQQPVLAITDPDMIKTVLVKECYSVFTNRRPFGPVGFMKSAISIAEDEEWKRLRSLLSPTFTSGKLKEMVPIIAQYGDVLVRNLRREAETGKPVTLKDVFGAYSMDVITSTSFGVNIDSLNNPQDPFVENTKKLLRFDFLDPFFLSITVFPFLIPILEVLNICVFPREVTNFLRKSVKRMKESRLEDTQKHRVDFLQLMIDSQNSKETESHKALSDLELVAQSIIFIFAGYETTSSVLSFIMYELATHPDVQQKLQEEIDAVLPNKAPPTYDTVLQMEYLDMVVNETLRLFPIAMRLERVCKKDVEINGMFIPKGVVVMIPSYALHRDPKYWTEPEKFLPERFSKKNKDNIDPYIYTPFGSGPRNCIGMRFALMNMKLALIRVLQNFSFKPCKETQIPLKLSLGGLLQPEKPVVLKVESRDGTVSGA
Sequence of Cytochrome P450 2D6 (P10635 whole entry): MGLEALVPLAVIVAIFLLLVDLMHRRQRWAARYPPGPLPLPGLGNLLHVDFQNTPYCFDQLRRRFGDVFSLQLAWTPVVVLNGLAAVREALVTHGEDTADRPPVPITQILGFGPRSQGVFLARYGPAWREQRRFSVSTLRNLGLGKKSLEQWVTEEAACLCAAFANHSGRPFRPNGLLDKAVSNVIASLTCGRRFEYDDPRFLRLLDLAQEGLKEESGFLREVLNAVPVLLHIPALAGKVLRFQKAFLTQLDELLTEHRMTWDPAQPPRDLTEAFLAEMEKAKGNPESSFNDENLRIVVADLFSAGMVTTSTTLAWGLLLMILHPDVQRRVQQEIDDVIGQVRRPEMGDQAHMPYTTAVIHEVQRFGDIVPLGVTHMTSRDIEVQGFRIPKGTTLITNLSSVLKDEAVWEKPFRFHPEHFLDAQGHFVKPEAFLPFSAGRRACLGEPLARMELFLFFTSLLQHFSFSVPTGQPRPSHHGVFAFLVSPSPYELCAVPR

SMILES: O=C(O)Cn1c2c(c3cc(Cl)ccc31)CN(C(=O)c1cccc3ccccc13)CC2
- IC50 [1]: 0.69 µM
- IC50 [2]: 0.1 µM
- Activity [3]: < 30%
- Ratio IC50 (Homo sapiens): 230

SMILES: O=C(O)Cn1c2c(c3cc(F)cc(Cl)c31)CN(C(=O)c1cccc(Cl)c1)CC2
- IC50 [1]: 4.1 µM
- Activity [3]: < 30%
- Ratio IC50 (Homo sapiens): 22

SMILES: O=C(O)Cn1c2c(c3cc(F)ccc31)CN(C(=O)c1cccs1)CC2
- IC50 [1]: > 10 µM
- half-life [4]: > 4 h
- microsomal CLint at 1 µM [5]: < 4 µL/min/mg
- solubility [6]: 0.08 mg/mL (≈ 223 µM)
- hepatocyte CLint at 1 µM [7]: 2.1 µL/min/1e6 cells
- IC50 (Cytochrome P450 3A4): > 50 µM
- half-life at 2 µM [8]: > 1 h
- IC50 [9]: 0.034 µM
- microsomal CLint at 1 µM [10]: 8 µL/min/mg
- logD [11]: 0.2
- Activity [3]: < 30%
- IC50 (Cytochrome P450 2D6): > 50 µM
- Ratio IC50 (Homo sapiens): > 2500
- IC50 (Cytochrome P450 2C9): 43 µM
- half-life at 2 µM [12]: > 4 h

SMILES: CCc1ccc(-c2ccc(C(=O)N3CCc4c(c5cccc(Cl)c5n4CC(=O)O)C3)cc2)cc1
- IC50 [1]: 0.12 µM
- Activity [3]: < 30%
- Ratio IC50 (Homo sapiens): 5.2

SMILES: O=C(O)Cn1c2c(c3ccccc31)CN(C(=O)C1CCCCC1)CC2
- Activity [3]: < 30%

SMILES: O=C(O)Cn1c2c(c3cc(F)ccc31)CN(C(=O)c1cccc3ccccc13)CC2 [SETIPIPRANT]
- IC50 [1]: 1.29 µM
- half-life [4]: > 4 h
- microsomal CLint at 1 µM [5]: 5 µL/min/mg
- solubility [6]: 0.09 mg/mL (≈ 224 µM)
- hepatocyte CLint at 1 µM [7]: 3.1 µL/min/1e6 cells
- IC50 (Cytochrome P450 3A4): > 50 µM
- half-life at 2 µM [8]: > 1 h
- IC50 [9]: 0.235 µM
- microsomal CLint at 1 µM [10]: 5 µL/min/mg
- logD [11]: 0.1
- Activity [3]: < 30%
- IC50 (Cytochrome P450 2D6): > 50 µM
- Ratio IC50 (Homo sapiens): 215
- IC50 (Cytochrome P450 2C9): > 50 µM
- half-life at 2 µM [12]: > 4 h

SMILES: COc1ccc2c(c1)c1c(n2CC(=O)O)CCN(C(=O)c2ccccc2)C1
- Activity [3]: < 30%

SMILES: CC(C)c1ccc2c(c1)c1c(n2CC(=O)O)CCN(C(=O)c2ccccc2)C1
- Activity [3]: < 30%

SMILES: O=C(O)Cn1c2c(c3cc(C(F)(F)F)ccc31)CN(C(=O)c1ccccc1)CC2
- IC50 [1]: > 10 µM
- IC50 [2]: 0.13 µM
- Activity [3]: < 30%
- Ratio IC50 (Homo sapiens): > 1100
